These results are taken from ChEMBL document CHEMBL1156317, “Design and synthesis of conformationally constrained N,N-disubstituted 1,4-diazepanes as potent orexin receptor antagonists” (Bioorg Med Chem Lett, 2010).

Data set [1] deals with T1, Orexin/Hypocretin receptor type 1 (Homo sapiens, UniProt O43613).
T1 sequence (O43613 whole entry): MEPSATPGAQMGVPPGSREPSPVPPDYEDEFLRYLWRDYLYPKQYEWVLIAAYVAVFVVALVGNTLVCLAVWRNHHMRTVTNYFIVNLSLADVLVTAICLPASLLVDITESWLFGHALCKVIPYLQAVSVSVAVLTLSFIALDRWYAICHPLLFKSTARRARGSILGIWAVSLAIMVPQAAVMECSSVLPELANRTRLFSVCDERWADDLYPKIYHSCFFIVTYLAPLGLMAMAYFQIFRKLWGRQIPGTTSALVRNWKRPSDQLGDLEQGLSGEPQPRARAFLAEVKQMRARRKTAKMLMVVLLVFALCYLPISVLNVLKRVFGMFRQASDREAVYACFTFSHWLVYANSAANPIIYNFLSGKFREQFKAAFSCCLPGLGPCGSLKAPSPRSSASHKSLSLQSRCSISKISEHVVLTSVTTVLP
Description: Binding affinity to OX1 receptor by radioligand displacement assay. The essentials:
(§1)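 Displacement of a high-affinity radioligand bound to human orexin receptors. Values expressed as Ki.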

Data set [2] addresses T2, Orexin receptor type 2 (Homo sapiens, UniProt O43614).
T2 sequence (O43614 whole entry): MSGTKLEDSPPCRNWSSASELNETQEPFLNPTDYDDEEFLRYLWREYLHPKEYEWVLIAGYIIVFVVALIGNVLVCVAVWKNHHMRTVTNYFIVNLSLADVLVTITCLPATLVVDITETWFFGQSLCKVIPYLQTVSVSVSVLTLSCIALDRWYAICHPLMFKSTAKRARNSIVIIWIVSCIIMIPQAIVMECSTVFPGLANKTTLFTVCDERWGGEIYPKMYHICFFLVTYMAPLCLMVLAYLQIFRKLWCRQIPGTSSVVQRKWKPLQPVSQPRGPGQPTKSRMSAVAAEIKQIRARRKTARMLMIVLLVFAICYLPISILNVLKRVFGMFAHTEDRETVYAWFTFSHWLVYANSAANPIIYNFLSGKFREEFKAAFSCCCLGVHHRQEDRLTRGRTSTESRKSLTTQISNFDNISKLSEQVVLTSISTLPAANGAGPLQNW
Description: Binding affinity to OX2 receptor by radioligand displacement assay. In outline: as §1
In general terms: In a radioligand displacement assay an active substance lowers the binding of a labelled ligand.

The target in data set [3] is T1, Orexin/Hypocretin receptor type 1. Description: Antagonist activity at OX1 receptor assessed as inhibition of calcium flux by FLIPR assay. The data set is classed as functional. In outline: (§2)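 FLIPR assay on human orexin receptors, with calcium flux as the functional read-out of antagonism. Values expressed as IC50.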
Background: Calcium assays in cells follow changes in intracellular calcium, usually with a dye or a luminescent sensor.

Data set [4] deals with T2, Orexin receptor type 2. Description: Antagonist activity at OX2 receptor assessed as inhibition of calcium flux by FLIPR assay. In kind it is functional. In outline:
as §2

The nature of data set [5]: AUC (0 to 24 hrs) in rat at 10 mg/kg, po and 2 mg/kg, iv. In kind it is ADME, organism-based. To be noted: plasma. The essentials:
(§3)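 Rats dosed orally at 10 mpk in VitE-TPGS and intravenously at 2 mpk in DMSO.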

Data set [6] deals with LLC-PK1. Description: Ratio of permeability from basolateral to apical side over apical to basolateral side in pig LLC-PK1 cells expressing MDR1.
A short description of data set [7]: Drug level in Sprague-Dawley rat plasma at 2 mg/kg, iv after 30 mins. The data set is classed as ADME, organism-based. Details: dose 2 mg/kg, route intravenous. The essentials:
(§4)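 Rats aged seven to ten weeks, anesthetized with isoflurane (5% in oxygen to induce, 2% by nose cone to maintain), kept at 37 °C. Compound given by tail-vein infusion at 2 mg/kg over 30 min. At the end of infusion, CSF taken from the cisterna magna, then plasma by cardiac puncture, then the brain harvested. All samples frozen on dry ice and analysed for compound levels.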

The nature of data set [8]: Cmax in dog. The data set is classed as ADME, organism-based, Canis lupus familiaris. To be noted: in vivo.
Data set [9] can be described thus: AUC (0 to 24 hrs) in dog. In kind it is ADME, organism-based, Canis lupus familiaris. Details: time < 24 hr. To be noted: plasma.
Data set [10] can be described thus: Clearance in dog. The data set is classed as ADME, organism-based, Canis lupus familiaris. To be noted: in vivo.
The nature of data set [11]: Cmax in rat at 10 mg/kg, po and 2 mg/kg, iv. In kind it is ADME, organism-based. To be noted: in vivo. The essentials:
as §3

Data set [12] can be described thus: Oral bioavailability in dog. The data set is classed as ADME, organism-based, Canis lupus familiaris. To be noted: in vivo.
The nature of data set [13]: Oral bioavailability in rat at 10 mg/kg. To be noted: in vivo. The data set is classed as ADME, organism-based. The essentials:
as §3

Data set [14] in a line: Drug level in Sprague-Dawley rat brain at 2 mg/kg, iv after 30 mins. In kind it is ADME, organism-based. Details: dose 2 mg/kg, route intravenous. To be noted: read-out: Drug uptake. In outline: as §4
Data set [15] in a line: Drug level in Sprague-Dawley rat CSF at 2 mg/kg, iv after 30 mins. In kind it is ADME, organism-based. Details: dose 2 mg/kg, route intravenous. To be noted: cerebrospinal fluid, read-out: Drug uptake. In outline: as §4
A short description of data set [16]: Protein binding in human. To be noted: in vivo, read-out: PB (converted). In kind it is ADME, organism-based.
A short description of data set [17]: Apparent permeability across pig LLC-PK1 cells. The data set is classed as ADME, cell-based, Sus scrofa.
Data set [18] in a line: Half life in rat at 10 mg/kg, po and 2 mg/kg, iv. To be noted: in vivo. The data set is classed as ADME, organism-based. The essentials:
as §3

Data set [19] in a line: Clearance in rat at 10 mg/kg, po and 2 mg/kg, iv. The data set is classed as ADME, organism-based. To be noted: in vivo. The essentials:
as §3

Data set [20] in a line: Protein binding in rat. The data set is classed as ADME, organism-based. To be noted: in vivo, read-out: PB (converted).
The nature of data set [21]: Half life in dog. To be noted: in vivo. In kind it is ADME, organism-based, Canis lupus familiaris.
The nature of data set [22]: Ratio of drug level in brain to plasma in Sprague-Dawley rat at 2 mg/kg, iv after 30 mins. The data set is classed as ADME, organism-based. Details: dose 2 mg/kg, route intravenous. In outline:
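Male/female unspecified Sprague–Dawley rats, 7–10 weeks old, under isoflurane anaesthesia (5% induction, 2% maintenance via nose cone) on a 37 °C warming blanket; compound given by tail-vein infusion, 2 mg/kg over 30 min. At end of infusion CSF taken from cisterna magna, plasma by cardiac puncture, brain harvested; samples frozen on dry ice and compound levels measured to give brain/plasma ratio.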

A short description of data set [23]: Lipophilicity, log P of the compound. The data set is classed as physicochemical. To be noted: octanol/water.

Broadly, the Ki is the equilibrium dissociation constant of an inhibitor or competing ligand from its target. For orientation: IC50 means the concentration at which inhibition is half-maximal. Take `Cc1ccc(-n2nccn2)c(C(=O)N2CC3CC2CN(c2ncc4ccccc4n2)C3)c1` (stereo unspecified): the Ki was determined as 12 nM in data set [1] and 11 nM in [2]. Besides, the values for the half-maximal inhibitory concentration (IC50) in [3] and in data set [4] were 77 nM and 110 nM, respectively.

As to `Cc1ccc(-n2nccn2)c(C(=O)N2CCC3CC2CN3c2ncc3cc(F)ccc3n2)c1` (racemic), the Ki in data set [1] amounted to 870 nM; in data set [2] it was 260 nM. Moreover, the values for the IC50 in data set [3] and in data set [4] were over 5700 nM and over 10000 nM, respectively.

As to `Cc1ccc(-n2nccn2)c(C(=O)N2CC3CC2CCN3c2ncc3cc(F)ccc3n2)c1` (racemic), the Ki turned out to be 1700 nM in data set [1] and 3500 nM in data set [2]. Besides, the IC50 in [3] amounted to 3900 nM; in [4], 3700 nM.

`Cc1ccc(-n2nccn2)c(C(=O)N2CC3CC(C2)N(c2ncc4ccccc4n2)C3)c1` (racemic): the Ki was 2.3 nM in [1] and 3.6 nM in [2]. Also, the IC50 in data set [3] came to 42 nM; in data set [4], 65 nM.

Usually AUC(0-t) stands for exposure summed from dosing to a finite time, without extrapolation to infinity. Read a low AUC(0-t) as less exposure. As a reminder, the Cmax is the peak of the concentration-time curve. In general, bioavailability refers to the share of a dose that reaches the circulation, judged against a reference dose that is usually intravenous. Read a low bioavailability as little systemic uptake. Broadly, the Papp is a coefficient for how fast a substance crosses the barrier. In general, half-life refers to the time in which the quantity being followed falls by half. Low values mean fast loss, high ones slow loss. In general, Kp refers to tissue or fluid exposure divided by exposure in the circulation. In general, logP refers to the decadic logarithm of the partition coefficient of the neutral form, usually between octanol and water. A low value points to a more hydrophilic compound. With `Cc1ccc(-n2nccn2)c(C(=O)N2CC3CC(C2)N(c2ncc4ccccc4n2)C3)c1` (single isomer, unassigned; enantiomer B), in data set [5], the AUC(0-t) came out at 0.23 µM·h. Moreover, the Ratio in data set [6] is 0.9. Further, the concentration at 0.5 h was 835 nM in data set [7], 690 nM in data set [14] and 60 nM in data set [15]. The Cmax in data set [8] was found to be 510 nM; in data set [11] it was 150 nM. Besides, the AUC(0-t) at 24 h in data set [9] came out at 0.49 µM·h. For the same molecule, the results for the clearance in [10] and in [19] were 24 mL/min/kg and 45 mL/min/kg, respectively. In addition, the Ki was 0.7 nM in data set [1] and 0.9 nM in data set [2]. Moreover, the results for the bioavailability in data set [12] and in data set [13] were 8% and 2%, respectively. Moreover, the IC50 in data set [3] was 24 nM; in data set [4], 44 nM. Moreover, the values for the fraction unbound in data set [16] and in [20] were 0.064 and 0.073, respectively. Moreover, the Papp in [17] was determined as 37 ×10⁻⁶ cm/s. Besides, the half-life in [18] was 42 min; in data set [21], 54 min. Besides, the Kp at 0.5 h in data set [22] is 0.8. Besides, the logP in data set [23] is 2.6.

Take `Cc1ccc(-n2nccn2)c(C(=O)N2CC3CC(C2)N(c2ncc4ccccc4n2)C3)c1` (single isomer, unassigned; enantiomer A): the Ki in data set [1] turned out to be 110 nM; in data set [2] it was 155 nM. For the same molecule, the results for the IC50 in [3] and in data set [4] were 2500 nM and 6200 nM, respectively.

For the molecule `Cc1ccc(-n2nccn2)c(C(=O)N2CCCN(c3ncc4cc(F)ccc4n3)CC2)c1`, the Ki in data set [1] stood at 1 nM; in data set [2] it was 0.2 nM. The figures for the IC50 in data set [3] and in data set [4] were 36 nM and 27 nM, respectively.

Molecule `Cc1ccc(-n2nccn2)c(C(=O)N2CCCN(c3ncc4ccccc4n3)CC2)c1` showed an AUC(0-t) in data set [5] of 0.19 µM·h. Also, the concentration at 0.5 h is 664 nM in data set [7], 462 nM in data set [14] and 19 nM in [15]. The highest concentration (Cmax) in data set [8] was found to be 230 nM; in [11], 300 nM. Also, the AUC(0-t) at 24 h in data set [9] is 0.44 µM·h. Also, the clearance was found to be 12 mL/min/kg in [10] and 53 mL/min/kg in data set [19]. The bioavailability in data set [12] was determined as 16%; in data set [13], 2%. Further, the half-maximal inhibitory concentration (IC50) in [3] was 29 nM; in data set [4], 27 nM. Besides, the figures for the fraction unbound in data set [16] and in data set [20] were 0.024 and 0.029, respectively. Further, the half-life is 18 min in data set [18] and 78 min in data set [21]. Also, the Kp at 0.5 h in [22] is 0.7. The molecule further showed a logP in [23] of 2.91.
